PMC3210412 (Biochemical pharmacology, 2011)

Legend:
[1] = cited from earlier work
ERα [2] = target: T1, ERα (Homo sapiens, UniProt P03372); test: Luciferase reporter assay in Hs578T-ERαLuc cells; assay type: cell-based; conditions: for luciferase induction in Hs578T-ERαLuc (in words): b31: 10 nM DPN or PPT, 24 hr
T1 sequence (P03372 1-595): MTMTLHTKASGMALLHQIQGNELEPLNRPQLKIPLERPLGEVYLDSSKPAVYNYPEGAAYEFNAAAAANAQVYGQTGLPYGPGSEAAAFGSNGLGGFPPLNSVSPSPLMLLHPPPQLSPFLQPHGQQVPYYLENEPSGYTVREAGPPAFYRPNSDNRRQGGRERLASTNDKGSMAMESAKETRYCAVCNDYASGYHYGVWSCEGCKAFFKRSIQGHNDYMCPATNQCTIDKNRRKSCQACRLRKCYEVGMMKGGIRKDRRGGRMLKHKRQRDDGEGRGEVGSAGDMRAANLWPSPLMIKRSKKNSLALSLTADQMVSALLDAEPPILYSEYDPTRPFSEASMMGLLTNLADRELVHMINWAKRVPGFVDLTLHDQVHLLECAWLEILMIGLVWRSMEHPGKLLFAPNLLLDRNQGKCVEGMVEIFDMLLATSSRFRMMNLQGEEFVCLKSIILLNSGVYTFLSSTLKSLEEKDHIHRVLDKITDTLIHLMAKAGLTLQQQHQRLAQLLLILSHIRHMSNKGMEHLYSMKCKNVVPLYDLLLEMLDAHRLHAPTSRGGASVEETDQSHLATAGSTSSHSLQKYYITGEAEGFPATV

ITGA6 (ERα target gene) = test: qPCR of ERα target gene ITGA6 in Hs578T-ERα cells; assay type: cell-based; conditions: for ITGA6 expression in Hs578T-ERα cells: ligand 24 hr, DPN 10 nM, liquiritigenin 100 nM; for ITGA6 expression in Hs578T-ERα cells at 1 μM: 1 μM ligand, 24 hr
Method in brief: (§1)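 Cells were hormone-depleted for 3 days in phenol red-free DMEM/F12 + 10% charcoal-stripped FBS, split into 5% stripped serum, and induced with 50 ng/mL Dox for 48 hr. They were then treated with Dox plus test compound or 0.1% DMSO vehicle for 24 hr. Total RNA was extracted and assayed by qRT-PCR: ITGA6 in Hs578T-ERα cells, C3 and JAG1 in Hs578T-ERβ cells. There were three biological replicates, with two-tailed t-tests against control.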

C3 (ERβ target gene) = test: qPCR of ERβ target gene C3 in Hs578T-ERβ cells; assay type: cell-based; conditions: 50 ng/mL Dox 48 hr, ligand 24 hr; cosmosiin 1 μM
Method in brief: as §1

JAG1 (ERβ target gene) = test: qPCR of ERβ target gene JAG1 in Hs578T-ERβ cells; assay type: cell-based; conditions: for JAG1 repression in Hs578T-ERβ cells: 50 ng/mL Dox 48 hr, ligand 24 hr; for JAG1 repression compared to E2, DPN or 1 μM liquiritigenin: 100 nM liquiritigenin, 1 μM cosmosiin
Method in brief: as §1

ERα [3] = target: T1, ERα; conditions: cited from earlier work
ERα [4] = target: T1, ERα; conditions: cited from earlier work; remark: listed apart in the source
ERβ [5] = target: T2, ERβ (Homo sapiens, UniProt Q92731); test: Luciferase reporter assay in Hs578T-ERβLuc cells; assay type: cell-based; conditions: for luciferase induction in Hs578T-ERβLuc (in words): b31: 10 nM DPN or PPT, 24 hr, cosmosiin up to 10 μM
T2 sequence (Q92731 whole entry): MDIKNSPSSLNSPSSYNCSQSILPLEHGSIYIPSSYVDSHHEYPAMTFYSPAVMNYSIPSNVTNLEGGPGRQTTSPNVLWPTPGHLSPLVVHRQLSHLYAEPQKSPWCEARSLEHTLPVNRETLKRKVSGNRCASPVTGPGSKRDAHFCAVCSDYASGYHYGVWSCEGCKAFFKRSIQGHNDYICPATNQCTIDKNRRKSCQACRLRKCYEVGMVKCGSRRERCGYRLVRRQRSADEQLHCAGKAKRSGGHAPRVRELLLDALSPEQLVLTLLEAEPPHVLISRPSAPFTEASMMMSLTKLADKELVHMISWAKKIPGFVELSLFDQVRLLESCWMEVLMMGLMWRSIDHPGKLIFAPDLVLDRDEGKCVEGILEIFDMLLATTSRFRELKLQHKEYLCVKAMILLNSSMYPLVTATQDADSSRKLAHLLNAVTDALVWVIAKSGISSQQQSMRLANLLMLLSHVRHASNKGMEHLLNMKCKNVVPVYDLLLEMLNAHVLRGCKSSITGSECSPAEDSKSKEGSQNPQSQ

ERβ [6] = target: T2, ERβ; conditions: cited from earlier work
ERα/β and ERβ/β dimers = test: BRET dimerization assays; assay type: cell-based; conditions: unpublished data
FLuc reporter transcript = test: RT-PCR of firefly luciferase; assay type: cell-based; conditions: 1 μM cosmosiin vs 1 nM E2, 4 and 24 hr; both cell lines
ERα [7] = target: T1, ERα; test: Competitive ligand binding assay; conditions: read-out: IC50 ERα, unpublished data
ERβ [8] = target: T2, ERβ; test: Competitive ligand binding assay
ERα [9] = target: T1, ERα; conditions: concentrations up to 2.5 μM; U2OS, HeLa or WAR5 prostate cancer cells transfected with ERα; cited from earlier work
ERβ [10] = target: T2, ERβ; test: pGL4.3xERE reporter in HEK293 cells transfected with full length ERβ; assay type: cell-based; conditions: 1 nM E2, 24 hr
T47D-KBLuc cells = conditions: read-out: EC50, T47D-KBLuc cells; approximate; cited from earlier work

C=Cc1cc(O)cc2nc(-c3ccc(O)c(F)c3)oc12 [ERB-041]
efficacy in rheumatoid arthritis trial [1]: did not improve arthritis symptoms
tolerability in rheumatoid arthritis trial [1]: well tolerated

CCCc1c(-c2ccc(O)cc2)nn(-c2ccc(O)cc2)c1-c1ccc(O)cc1 [PPT, propyl pyrazole triol]
EC50 (ERα [2]): 0.016 nM
selectivity for ERα (EC50 comparison) (ERα [2]; Hs578T-ERαLuc vs Hs578T-ERβLuc): ~1000 fold
luciferase induction in Hs578T-ERαLuc (in words) (ERα [2]): selectively activated luciferase expression in Hs578T-ERαLuc
ITGA6 expression in Hs578T-ERα cells (ITGA6 (ERα target gene)): up-regulated
C3 expression in Hs578T-ERβ cells (C3 (ERβ target gene)): slightly induced C3 expression compared to DMSO
JAG1 repression in Hs578T-ERβ cells (JAG1 (ERβ target gene)): had no effect on JAG1 repression
induction of estrogen responsive reporter, HELN-ERα cells (ERα [3]): unable to induce an estrogen responsive reporter
higher binding affinity for ERα compared to ERβ (ERα [4]): 400 fold
EC50 (ERβ [5]): 26 nM
concentrations at which reporter is activated in Hs578T-ERβLuc (ERβ [5]): greater than 100 nM
luciferase induction in Hs578T-ERβLuc (in words) (ERβ [5]): could not induce luciferase expression to the same extent as E2
induction of estrogen responsive reporter, HEC-1 cells + ERβ (ERβ [6]): unable to induce an estrogen responsive reporter

O=c1cc(-c2ccc(O)cc2)oc2cc(O[C@@H]3O[C@H](CO)[C@@H](O)[C@H](O)[C@H]3O)cc(O)c12 [Cosmosiin, apigenin 7-glucoside]
ER dimer induction (BRET) (ERα/β and ERβ/β dimers): selectively induces ERα/β and ERβ/β dimers
luciferase induction in Hs578T-ERαLuc (in words) (ERα [2]): only slightly activated luciferase reporter expression
ITGA6 expression in Hs578T-ERα cells at 1 μM (ITGA6 (ERα target gene)): ITGA6 expression was induced
C3 expression in Hs578T-ERβ cells (C3 (ERβ target gene)): induced C3 expression at 1 μM, but not to the same extent as E2
luciferase transcript level compared to E2 (FLuc reporter transcript): did not induce luciferase expression to a greater extent than E2
JAG1 repression in Hs578T-ERβ cells (JAG1 (ERβ target gene)): occurred to a similar degree
JAG1 repression compared to E2, DPN or 1 μM liquiritigenin (JAG1 (ERβ target gene)): do not fully repress JAG1 expression
luciferase induction in Hs578T-ERβLuc (in words) (ERβ [5]): induced luciferase expression to a much greater extent than E2
luciferase induction with ICI 182,780 co-treatment or without Dox (ERβ [5]; data not shown): did not induce luciferase expression in Dox-treated cells co-treated with ICI 182,780 or cells not treated with Dox
IC50 (ERα [7]): 15900 nM
IC50 (ERβ [8]; read-out: IC50 ERβ, unpublished data): 3300 nM
higher binding affinity for ERβ (ERβ [8]; unpublished data): 3 fold

O=C1C[C@@H](c2ccc(O)cc2)Oc2cc(O)ccc21 [Liquiritigenin, liquiritigenin]
ITGA6 expression in Hs578T-ERα cells at 1 μM (ITGA6 (ERα target gene)): ITGA6 expression was induced
ITGA6 expression in Hs578T-ERα cells (ITGA6 (ERα target gene)): did not fully activate its expression
C3 expression in Hs578T-ERβ cells (C3 (ERβ target gene)): capable of inducing C3 expression to a comparable level as E2
activation of ERα in transcriptional assays (ERα [9]): minimal activation of ERα
JAG1 repression in Hs578T-ERβ cells (JAG1 (ERβ target gene)): occurred to a similar degree
JAG1 repression compared to E2, DPN or 1 μM liquiritigenin (JAG1 (ERβ target gene)): do not fully repress JAG1 expression

N#CC(Cc1ccc(O)cc1)c1ccc(O)cc1 (stereo not shown) [DPN, diarylpropionitrile]
ITGA6 expression in Hs578T-ERα cells (ITGA6 (ERα target gene)): did not fully activate its expression
C3 expression in Hs578T-ERβ cells (C3 (ERβ target gene)): capable of inducing C3 expression to a comparable level as E2
JAG1 repression in Hs578T-ERβ cells (JAG1 (ERβ target gene)): occurred to a similar degree

C[C@]12CC[C@@H]3c4ccc(O)cc4CC[C@H]3[C@@H]1CC[C@@H]2O [E2, 17β-estradiol]
induction of luciferase, HEK293 + ERβ (ERβ [10]): 15 fold
ITGA6 expression in Hs578T-ERα cells (ITGA6 (ERα target gene)): up-regulated
C3 expression in Hs578T-ERβ cells (C3 (ERβ target gene)): up-regulated in Hs578T-ERβ cells
JAG1 repression in Hs578T-ERβ cells (JAG1 (ERβ target gene)): occurred to a similar degree
EC50 (T47D-KBLuc cells): ~0.003 nM
